In ChEMBL document CHEMBL3804820, “2-hydroxyisoquinoline-1,3(2H,4H)-diones (HIDs) as human immunodeficiency virus type 1 integrase inhibitors: Influence of the alkylcarboxamide substitution of position 4” (Eur J Med Chem, 2016):
pIC50: −log10 of the molar value.

Legend:
hERG (KCNH2) [1] = target: T1, hERG (KCNH2) (Homo sapiens, UniProt Q12809); test: in vitro; conditions: CHO-K1 cells expressing human ERG
[2] = Cytotoxicity against human HepG2 cells assessed as reduction in nuclear size at 30 uM after 72 hrs by fluorescent image analysis relative to untreated control; type: cell-based; conditions: read-out: INH
Procedure, shortened: (§1)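 Contract in vitro cytotoxicity panel covering cell number, intracellular free calcium, nuclear size, membrane permeability and mitochondrial membrane potential. Compounds tested at 1.0, 30.0 and 100.0 µM; values are percentage change versus untreated control, and IC50 where derived.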

HepG2 [3] = test: Cytotoxicity against human HepG2 cells assessed as increase in membrane permeability at 30 uM after 72 hrs by fluorescent image analysis relative to untreated control; type: cell-based; conditions: hepg2, 72 h
[4] = Inhibition of recombinant HIV1 reverse transcriptase RNase H activity using calf thymus ssDNA-[3H]-RNA as template/primer incubated for 10 mins; set-up: species or system Human immunodeficiency virus 1
Procedure, shortened: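 Recombinant HIV-1 RT (4.5 pmol) preincubated with compound 10 min at 37 °C. Then reacted 10 min at 37 °C with [3H]-RNA/calf thymus DNA hybrid (20,000 cpm) in 50 mM Tris-HCl pH 8.0, 10 mM DTT, 6 mM MgCl2, 80 mM KCl. Stopped with cold TCA/pyrophosphate; released radioactivity taken by subtraction from undigested control.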

[5] = Plasma protein binding in human at 10 uM incubated for 4 hrs by equilibrium dialysis method; type: ADME, cell-free; conditions: read-out: PPB
Procedure, shortened: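 Human plasma protein binding, given as percent bound and percent recovery, in a standard contract assay.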

CYP2C19 = CYP2C19 (Homo sapiens, UniProt P33261); test: Inhibition of human recombinant CYP2C19 using CEC as substrate at 10 uM incubated for 50 mins by fluorimetry relative to control; type: ADME; conditions: recombinant CYP2C19, probe CEC
Procedure, shortened: (§2)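 Recombinant CYP isoforms, each with its fluorogenic substrate: CYP1A2 and CYP2C19 with CEC, CYP2C9 and CYP2D6 with MFC, CYP3A4 with BFC. Read as percentage inhibition of control, standard contract assays.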

HepG2 [6] = test: Cytotoxicity against human HepG2 cells assessed as increase in intracellular free calcium level at 30 uM after 72 hrs by fluorescent image analysis relative to untreated control; type: cell-based; conditions: hepg2, 72 h
Procedure, shortened: as §1

HepG2 [7] = test: Cytotoxicity against human HepG2 cells assessed as increase in intracellular free calcium level at 100 uM after 72 hrs by fluorescent image analysis relative to untreated control; type: cell-based; conditions: hepg2, 72 h
Procedure, shortened: as §1

hERG (KCNH2) [8] = target: T1, hERG (KCNH2); test: in vitro; conditions: CHO-K1 cells expressing human ERG; remark: listed apart in the source
HepG2 [9] = test: Cytotoxicity against human HepG2 cells assessed as increase in intracellular free calcium level at 1 uM after 72 hrs by fluorescent image analysis relative to untreated control; type: cell-based; conditions: hepg2, 72 h
Procedure, shortened: as §1

[10] = Cytotoxicity against human HepG2 cells assessed as reduction in nuclear size at 1 uM after 72 hrs by fluorescent image analysis relative to untreated control; type: cell-based; conditions: read-out: INH
Procedure, shortened: as §1

CYP1A2 = target: T2, CYP1A2 (Homo sapiens, UniProt P05177); test: Inhibition of human recombinant CYP1A2 using CEC as substrate at 10 uM incubated for 30 mins by fluorimetry relative to control; type: ADME; conditions: recombinant CYP1A2, probe CEC
T2 sequence (P05177 whole entry): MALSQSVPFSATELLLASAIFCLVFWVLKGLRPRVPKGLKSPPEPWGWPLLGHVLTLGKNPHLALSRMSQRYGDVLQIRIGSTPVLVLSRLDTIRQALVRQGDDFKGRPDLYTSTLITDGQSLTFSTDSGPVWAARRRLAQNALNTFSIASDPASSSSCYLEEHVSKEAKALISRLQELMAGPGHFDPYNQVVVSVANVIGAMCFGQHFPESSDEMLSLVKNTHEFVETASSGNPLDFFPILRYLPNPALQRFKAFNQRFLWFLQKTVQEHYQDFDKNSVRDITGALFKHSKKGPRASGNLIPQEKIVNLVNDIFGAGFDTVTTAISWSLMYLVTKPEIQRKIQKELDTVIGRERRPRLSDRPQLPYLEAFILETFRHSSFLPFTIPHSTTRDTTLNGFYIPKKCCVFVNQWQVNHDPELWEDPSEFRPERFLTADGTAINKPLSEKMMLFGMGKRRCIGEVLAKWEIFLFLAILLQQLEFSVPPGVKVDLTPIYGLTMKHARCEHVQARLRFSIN
Procedure, shortened: as §2

[11] = Cytotoxicity against human HepG2 cells assessed as reduction in nuclear size at 100 uM after 72 hrs by fluorescent image analysis relative to untreated control; type: cell-based; conditions: read-out: INH
Procedure, shortened: as §1

[12] = target: Human immunodeficiency virus type 1 integrase (Human immunodeficiency virus 1, UniProt Q7ZJM1); test: Inhibition of HIV1 integrase using 3'-biotin-labelled and 5'-digoxigenin-labelled oligonucleotide substrate incubated for 1 hr by ELISA
Procedure, shortened: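 ELISA with a 3'-biotin oligo and a 5'-digoxigenin partner oligo. Overall assay uses the full complementary oligo; strand transfer uses a precleaved oligo lacking the 3'-GT. Integrase at 160 nM final, annealed oligos 7 nM, in 10 mM MgCl2, 5 mM DTT, 20 mM HEPES pH 7.5, 0.5% PEG, 15% DMSO. Run 1 h at 37 °C, products denatured with NaOH, detected on avidin plates.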

HepG2 [13] = test: Cytotoxicity against human HepG2 cells assessed as increase in membrane permeability at 1 uM after 72 hrs by fluorescent image analysis relative to untreated control; type: cell-based; conditions: hepg2, 72 h
[14] = Cytotoxicity against human MT4 cells assessed as reduction in cell viability by MTT assay; type: cell-based
Procedure, shortened: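 MT-4 cell viability was measured by MTT reduction, run in parallel with the antiviral assay using 5-fold serial compound dilutions. CC50 is the concentration reducing viability by 50%.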

[15] = Therapeutic index, ratio of CC50 for human MT4 cells to EC50 for HIV1 3B infected in human MT4 cells; type: cell-based; conditions: read-out: Ratio CC50/EC50
Procedure, shortened: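 Ratio of CC50 to EC50. Both were determined in parallel by MTT in MT-4 cells, with the EC50 measured against HIV-1 IIIB cytopathic effect.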

[16] = Cytotoxicity against human HepG2 cells assessed as reduction in cell number at 1 uM after 72 hrs by fluorescent image analysis relative to untreated control; type: cell-based; conditions: read-out: INH
Procedure, shortened: as §1

T1 sequence (Q12809 whole entry): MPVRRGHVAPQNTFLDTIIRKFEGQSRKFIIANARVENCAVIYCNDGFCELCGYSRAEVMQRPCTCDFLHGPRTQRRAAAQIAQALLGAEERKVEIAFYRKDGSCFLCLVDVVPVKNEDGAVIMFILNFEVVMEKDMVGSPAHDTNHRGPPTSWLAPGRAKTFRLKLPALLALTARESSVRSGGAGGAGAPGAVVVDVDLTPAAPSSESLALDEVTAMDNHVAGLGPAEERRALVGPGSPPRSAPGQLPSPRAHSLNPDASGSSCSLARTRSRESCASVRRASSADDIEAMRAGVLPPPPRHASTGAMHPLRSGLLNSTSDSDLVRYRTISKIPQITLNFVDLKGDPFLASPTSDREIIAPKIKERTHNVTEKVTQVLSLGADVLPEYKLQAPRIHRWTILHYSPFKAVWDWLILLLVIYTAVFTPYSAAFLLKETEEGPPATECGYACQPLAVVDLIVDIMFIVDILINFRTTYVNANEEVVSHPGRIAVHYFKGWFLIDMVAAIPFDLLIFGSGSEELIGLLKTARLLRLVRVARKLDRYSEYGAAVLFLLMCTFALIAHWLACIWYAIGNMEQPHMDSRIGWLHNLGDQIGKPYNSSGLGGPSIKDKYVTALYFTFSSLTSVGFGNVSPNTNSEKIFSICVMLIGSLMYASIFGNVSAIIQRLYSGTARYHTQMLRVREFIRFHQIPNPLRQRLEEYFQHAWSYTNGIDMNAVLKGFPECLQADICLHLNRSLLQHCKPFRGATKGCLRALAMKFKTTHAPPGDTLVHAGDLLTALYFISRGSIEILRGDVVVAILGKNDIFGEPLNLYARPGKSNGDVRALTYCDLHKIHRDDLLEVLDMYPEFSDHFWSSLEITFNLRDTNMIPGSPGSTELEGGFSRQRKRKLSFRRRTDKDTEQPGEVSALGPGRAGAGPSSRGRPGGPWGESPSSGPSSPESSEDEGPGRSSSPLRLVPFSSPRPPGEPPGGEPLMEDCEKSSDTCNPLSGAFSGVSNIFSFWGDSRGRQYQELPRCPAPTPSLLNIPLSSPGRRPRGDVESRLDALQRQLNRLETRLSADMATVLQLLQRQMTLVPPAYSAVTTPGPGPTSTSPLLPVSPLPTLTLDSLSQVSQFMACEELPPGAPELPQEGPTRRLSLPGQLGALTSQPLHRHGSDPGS
Chain of Human immunodeficiency virus type 1 integrase (Q7ZJM1 whole entry): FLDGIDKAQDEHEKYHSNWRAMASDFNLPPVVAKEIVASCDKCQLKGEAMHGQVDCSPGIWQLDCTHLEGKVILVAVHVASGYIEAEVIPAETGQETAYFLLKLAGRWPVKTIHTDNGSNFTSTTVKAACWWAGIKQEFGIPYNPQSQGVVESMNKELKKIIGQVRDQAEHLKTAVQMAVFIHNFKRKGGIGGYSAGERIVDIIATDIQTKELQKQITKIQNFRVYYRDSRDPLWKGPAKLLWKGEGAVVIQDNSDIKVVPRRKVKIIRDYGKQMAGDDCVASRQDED
Chain of CYP2C19 (P33261 whole entry, canonical isoform): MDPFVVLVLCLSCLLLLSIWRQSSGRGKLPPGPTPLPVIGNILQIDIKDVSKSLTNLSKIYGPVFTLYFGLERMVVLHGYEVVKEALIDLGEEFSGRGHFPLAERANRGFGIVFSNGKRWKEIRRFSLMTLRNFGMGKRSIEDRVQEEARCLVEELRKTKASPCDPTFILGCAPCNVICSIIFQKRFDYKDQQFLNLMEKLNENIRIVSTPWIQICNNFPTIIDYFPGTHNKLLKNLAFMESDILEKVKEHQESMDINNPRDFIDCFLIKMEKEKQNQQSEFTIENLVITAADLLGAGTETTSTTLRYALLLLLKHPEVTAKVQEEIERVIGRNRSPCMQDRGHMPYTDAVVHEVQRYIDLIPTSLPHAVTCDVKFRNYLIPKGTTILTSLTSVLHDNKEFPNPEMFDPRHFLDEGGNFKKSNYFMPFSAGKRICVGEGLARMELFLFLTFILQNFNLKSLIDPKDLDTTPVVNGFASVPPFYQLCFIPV

With `CCCCCCNC(=O)C1C(=O)N(O)C(=O)c2ccccc21` (stereo not drawn) the inhibition at 5 min, 10 µM (hERG (KCNH2) [1]) was 19.4%, the cytotoxicity at 72 h, 30 µM [2] was 12.1% and the Activity (HepG2 [3]) was 7%. The pIC50 [4] was 5.27, the fraction unbound at 4 h, 10 µM [5] was 0.001 and the inhibition at 50 min, 10 µM (CYP2C19) was 9.3%. The Activity (HepG2 [6]) was 5.8%, the Activity (HepG2 [7]) was 32.3% and the inhibition at 5 min, 0.1 µM (hERG (KCNH2) [8]) was 5.8%. The Activity (HepG2 [9]) was -1.5%, the cytotoxicity at 72 h, 1 µM [10] was -7% and the inhibition at 0.5 h, 10 µM (CYP1A2) was 12.7%. It also gave a cytotoxicity at 72 h, 100 µM [11] of 26.8%, a pIC50 [12] of 7.07 and an Activity (HepG2 [13]) of 0.1%. For the same compound, the CC50 [14] was 57.7 µM, the selectivity ratio [15] was 21.2 and the cytotoxicity at 72 h, 1 µM [16] was -10%.
